Assay results reported in ChEMBL document CHEMBL1125042, “Hypolipidemic activity of rifamycin derivatives” (J Med Chem, 1990).
Values after ≈ are worked out from the molar mass of the structure shown.

Experiments:
Rattus norvegicus [1] = assay: Tested for hypolipidemic activity in male rats, cholesterol was determined in serum at 10 mg/kg; type: functional
Outline: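 Groups of eight male Wistar rats (200–230 g) dosed orally in PEG 400, either daily for 7 days (killed 24 h after the last dose) or for 4 days with a second dose on day 4 (killed 16 h later). Fasted 16 h. Paired sera pooled, lipoproteins separated by ultracentrifugation (1.006 and 1.040 g/cm³), HDL taken as the infranatant. Cholesterol measured enzymatically; % vs vehicle, mean ± SEM of four pools.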

Rattus norvegicus [2] = assay: Hypolipidemic activity was determined in male rats, and high-density lipoprotein level was determined at 10 mg/kg; type: functional
Outline: (§1)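 Male Wistar rats (200–230 g), eight per group, were dosed orally in PEG 400 at 8 a.m. for 4 days, plus a second dose at 4 p.m. on day 4. Rats were fasted 16 h and killed 16 h after the last dose. Sera from pairs of rats were pooled. LDL (up to 1.040 g/cm³) was separated by ultracentrifugation and the HDL infranatant taken. Cholesterol was measured enzymatically. Results are % versus vehicle control, mean ± SEM of four pools, Student's t test.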

Rattus norvegicus [3] = assay: Hypolipidemic activity was determined in male rats, and low-density lipoprotein level was determined at 10 mg/kg; type: functional; outline: as §1
[4] = Inhibitory activity against RNA polymerase was determined; parameters: species or system Escherichia coli
Outline: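 E. coli DNA-dependent RNA polymerase inhibition measured in vitro on ether-extracted, permeabilized E. coli cells.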

Staphylococcus aureus = assay: Antibacterial activity against Staphylococcus aureus 10B; type: functional
Outline: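 Agar dilution on DST agar with 2-fold drug dilutions. Inoculum of 10⁴ viable S. aureus 10B was taken from liquid-nitrogen stock, thawed 30 min and not subcultured. It was applied by multipoint replicator and incubated overnight at 37 °C. MIC is the lowest concentration inhibiting growth relative to control cultures.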

Row | SMILES | Activity (Rattus norvegicus [1]) [%] | Activity (Rattus norvegicus [2]) [%] | Activity (Rattus norvegicus [3]) [%] | IC50 [4] [µg/mL] | MIC (Staphylococcus aureus) [µg/mL]
1 | COC1/C=C/OC2(C)Oc3c(C)c(O)c4c(O)c(c(N5CCN(Cc6c(C)cc(C)cc6C)CC5)c(O)c4c3C2=O)NC(=O)C(C)CCCC(C)C(O)C(C)C(O)C(C)C(OC(C)=O)C1C (centres undefined) | -40 | -36 | -59 | 6.5 (≈ 7.08 µM) | 0.2 (≈ 0.218 µM)
2 | COC1/C=C/OC2(C)Oc3c(C)c(O)c4c(O)c(c(N5CCN(Cc6c(C)cc(C)cc6C)CC5)c(O)c4c3C2=O)NC(=O)/C(C)=C\C=C\C(C)C(=O)C(C)C(O)C(C)C(OC(C)=O)C1C (centres undefined) | -11 | -15 | 1 | – | 64 (≈ 70.2 µM)
